EC50 data for ten molecules are collected here from BindingDB's records for doi:10.1021/acs.jmedchem.9b01065 (Colorado State University, 2019).

By EC50 is commonly meant the concentration needed to bring the measured effect to its halfway point.

Test [1] deals with T1, DNA topoisomerase 2-alpha (Homo sapiens, UniProt P11388). Put plainly: Inhibition of topoisomerase 2alpha in human SW620 organoids transfected with EcadPro-RFP reporter assessed as reversion of epithelial-mesenchymal transition by measuring increase in E-cadherin expression after 72 hrs by Hoechst 33342 staining based mCherryRFP reporter gene assay. Summed up: (§1)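 SW620 cells stably carrying VimPro-GFP or EcadPro-mCherry (puromycin selected) grown as organoids and dosed 72 h. Stained with 16 μM Hoechst 33342 for 1 h and imaged as 15 z-layers, 26.5 μm apart. Nuclei segmented and GFP- or mCherry-positive cells counted above background thresholds. Percent positive cells normalised to DMSO.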
T1 sequence (P11388 whole entry): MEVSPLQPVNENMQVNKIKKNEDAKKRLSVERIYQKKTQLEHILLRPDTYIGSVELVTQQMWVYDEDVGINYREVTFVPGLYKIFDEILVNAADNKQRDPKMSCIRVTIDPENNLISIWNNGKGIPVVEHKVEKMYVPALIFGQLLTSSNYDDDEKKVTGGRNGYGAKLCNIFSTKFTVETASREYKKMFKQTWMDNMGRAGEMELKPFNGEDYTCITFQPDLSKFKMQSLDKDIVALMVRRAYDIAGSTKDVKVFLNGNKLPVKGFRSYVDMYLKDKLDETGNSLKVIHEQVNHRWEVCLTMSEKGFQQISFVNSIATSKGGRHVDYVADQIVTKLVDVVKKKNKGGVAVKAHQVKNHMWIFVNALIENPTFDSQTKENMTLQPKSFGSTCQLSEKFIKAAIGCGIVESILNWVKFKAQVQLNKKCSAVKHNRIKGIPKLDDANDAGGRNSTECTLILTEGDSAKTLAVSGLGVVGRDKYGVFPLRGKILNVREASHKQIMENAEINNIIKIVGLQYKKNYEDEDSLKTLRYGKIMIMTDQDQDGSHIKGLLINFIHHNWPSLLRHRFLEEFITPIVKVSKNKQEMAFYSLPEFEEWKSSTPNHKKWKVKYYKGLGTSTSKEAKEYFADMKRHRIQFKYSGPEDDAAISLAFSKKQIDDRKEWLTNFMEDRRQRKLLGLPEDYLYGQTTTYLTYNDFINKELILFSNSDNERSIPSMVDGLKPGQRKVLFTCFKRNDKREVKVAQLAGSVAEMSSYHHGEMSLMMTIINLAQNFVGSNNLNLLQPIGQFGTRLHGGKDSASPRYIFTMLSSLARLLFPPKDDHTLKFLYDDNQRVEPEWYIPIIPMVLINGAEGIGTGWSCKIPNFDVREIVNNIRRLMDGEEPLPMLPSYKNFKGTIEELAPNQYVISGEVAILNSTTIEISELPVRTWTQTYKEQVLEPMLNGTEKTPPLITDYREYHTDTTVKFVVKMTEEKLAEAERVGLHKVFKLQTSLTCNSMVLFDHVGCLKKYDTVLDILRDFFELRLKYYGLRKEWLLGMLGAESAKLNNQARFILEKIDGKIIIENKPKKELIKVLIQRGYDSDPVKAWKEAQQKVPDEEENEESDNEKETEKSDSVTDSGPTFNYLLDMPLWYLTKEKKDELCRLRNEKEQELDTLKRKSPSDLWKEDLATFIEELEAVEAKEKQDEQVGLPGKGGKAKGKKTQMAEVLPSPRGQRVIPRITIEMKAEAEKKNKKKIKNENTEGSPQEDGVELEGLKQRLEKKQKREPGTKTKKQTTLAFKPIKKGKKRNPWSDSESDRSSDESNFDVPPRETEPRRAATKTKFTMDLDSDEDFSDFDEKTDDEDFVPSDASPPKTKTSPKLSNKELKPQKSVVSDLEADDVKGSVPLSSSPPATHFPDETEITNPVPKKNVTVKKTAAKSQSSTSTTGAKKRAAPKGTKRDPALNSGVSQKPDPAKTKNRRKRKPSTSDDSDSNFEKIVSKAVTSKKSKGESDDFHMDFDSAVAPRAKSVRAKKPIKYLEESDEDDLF
(In general: A reporter such as luciferase makes a cellular process visible.)

For test [2], the target named is T1, DNA topoisomerase 2-alpha. Nature of the test: Inhibition of topoisomerase 2alpha in human SW620 organoids transfected with VimPro-GFP reporter assessed as reversion of epithelial-mesenchymal transition by measuring reduction in vimentin expression after 72 hrs by Hoechst 33342 staining based GFP reporter gene assay. In outline:
as §1

With `COc1cc(NC(C)=O)c(O)c2nccc(-c3ccccc3NC(=O)c3ccccc3)c12`, the half-maximal effective concentration (EC50) was 9 µM in test [1] and 4 µM in test [2].
Taken in the same sequence, the figures for `CC(C)(C)C(=O)Nc1ccc2c(-c3ccccc3)ccnc2c1O` were 3.1 µM and 4.7 µM.
Consider `CC(=O)Nc1ccc2c(-c3ccoc3)ccnc2c1O`, for which the EC50 was 3.4 µM in test [1] and 1.7 µM in test [2].
Regarding `CC(=O)Nc1ccc2c(-c3cc(F)ccc3O)ccnc2c1O`, the EC50 in test [1] amounted to 1.6 µM; in test [2], 1.2 µM.
Taken in the same sequence, the figures for `O=C(CCN1CCOCC1)Nc1ccc2c(-c3cc(F)ccc3O)ccnc2c1O` were 1.2 µM and 1.9 µM.
For `O=C(CCN1CCOCC1)Nc1ccc2c(-c3cc4ccccc4o3)ccnc2c1O`, the concentration for a half-maximal effect (EC50) in test [1] is 3 µM; in test [2] it was 2.4 µM.
As to `O=C(CN1CCOCC1)Nc1ccc2c(-c3cc4ccccc4o3)ccnc2c1O`, the results for the EC50 in test [1] and in test [2] were 3.3 µM and 1 µM, respectively.
With `CC(=O)Nc1ccc(-c2ccnc3c(O)c(NC(C)=O)ccc23)cc1`, the concentration for a half-maximal effect (EC50) in test [1] amounted to 5.5 µM; in test [2], 9.5 µM.
Taken in the same sequence, the figures for `CC(=O)Nc1ccc2c(-c3cccs3)ccnc2c1O` were 1.1 µM and 1.2 µM.
Taken in the same sequence, the figures for `CC(=O)Nc1ccc2c(-c3cc4ccccc4o3)ccnc2c1O` were 5.4 µM and 3.5 µM.
